The subject of one series is Leishmania donovani. Briefly: Antileishmanial activity against Leishmania donovani LEM703 by MTT assay. It is filed as functional, organism-based.
Series [1] can be described thus: Toxicity against red blood cells assessed as hemolytic activity. The series is classed as cell-based, Erythrocyte. Conditions: human. A digest of the protocol:
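Human red cells from EDTA blood of healthy volunteers were washed thrice in PBS and mixed 1:1 with compound in PBS, 100 to 6.25, for 1 h at 37 °C. After centrifugation at 800g for 10 min, supernatant absorbance was read at 550 nm against 625 nm. % hemolysis = (A − A0)/(Amax − A0) × 100, with PBS as background and water as 100%. HC50 is the concentration giving 50% hemolysis.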

In the next series the test system is THP-1. Put plainly: Cytotoxicity against human THP1 cells after 72 hrs. The series is classed as functional, cell-based. Conditions: THP-1, 72 h. A digest of the protocol:
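THP1 cells at 1 × 10^6 cells/ml were exposed to test concentrations of 50 to 156 for 72 h. About 4 × 10^6 cells were then stained with PI (10 µg/ml) and SYBR-14 (0.1 mg/ml) in HEPES/NaCl/BSA buffer, pH 7.4, for 30 min at 37 °C. Flow cytometry used 488 nm excitation, analysed at least 10,000 cells, excluded autofluorescence and debris, and each experiment was repeated twice.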

The subject of another series is Leishmania infantum. Put plainly: Antileishmanial activity against Leishmania infantum LEM235 by MTT assay. The series is classed as functional, organism-based.

For orientation: IC50 means the concentration that gives 50% inhibition. Usually HC50 stands for the concentration that lyses half of the red blood cells.

On to `CCCCCCCCCCCCCC=C1CCC(OCCOP(=O)([O-])OCC[N+]2(C)CCOCC2)CC1` (stereo not given), for which the concentration for half-maximal inhibition (IC50) with Leishmania donovani came out at 38.6 µM; in the series with THP-1 it was 20.4 µM; in the series with Leishmania infantum it was 15.5 µM. Besides, in series [1], the HC50 came out at 58.8 µM.

In the case of `C[N+]1(CCOP(=O)([O-])OCCCCC=C2CCCCC2)CCCCC1`, the IC50 with Leishmania donovani and in the series with Leishmania infantum was more than 100 µM throughout.

As for `CCCCCCCCCCCC=C1CCC(OCCOP(=O)([O-])OCC[N+]2(C)CCOCC2)CC1` (stereo not given), the IC50 in the series with Leishmania donovani is 50.7 µM; in the series with Leishmania infantum, 16.5 µM. For the same compound, the HC50 in series [1] is more than 100 µM.

For `C[N+]1(CCOP(=O)([O-])OCCCCCCCCCCC=C2CCCCC2)CCCCC1`, the IC50 came out at 8.7 µM with Leishmania donovani and 47.6 µM in the series with Leishmania infantum. Also, the HC50 in series [1] is more than 100 µM.

Consider `C[N+]1(CCOP(=O)([O-])OCCOC2CCCCC2)CCCCC1`, for which the IC50 in the series with Leishmania donovani and in the series on Leishmania infantum was more than 100 µM in each case.

As for `CCCCCCCCCCCCC1CCC(OCCOP(=O)([O-])OCC[N+](C)(C)C)CC1` (stereo not given), the results for the half-inhibitory concentration (IC50) in the series on Leishmania donovani, with THP-1 and in the series with Leishmania infantum were 9.49 µM, 22.2 µM and 5.65 µM, respectively. For the same compound, the HC50 in series [1] stood at 75.7 µM.

For the compound `C[N+]1(CCOP(=O)([O-])OCCCCCCCCCCC=C2C3CC4CC(C3)CC2C4)CCOCC1`, the results for the IC50 in the series with Leishmania donovani, in the series with THP-1 and in the series on Leishmania infantum were 5.09 µM, 37.4 µM and 6.64 µM, respectively. The concentration for 50% haemolysis (HC50) in series [1] was more than 100 µM.

`CCCCCCCCCCCCCC=C1CCC(OCCOP(=O)([O-])OCC[N+]2(C)CCCCC2)CC1` (stereo not given): the results for the concentration for half-maximal inhibition (IC50) in the series on Leishmania donovani, in the series with THP-1 and in the series on Leishmania infantum were 29.7 µM, 65 µM and 11.4 µM, respectively. The 50% haemolytic concentration (HC50) in series [1] is more than 100 µM.

In the case of `C[N+](C)(C)CCOP(=O)([O-])OCCOC1CCCCC1`, the IC50 in the series on Leishmania donovani and with Leishmania infantum was more than 100 µM throughout.

For `C[N+](C)(C)CCOP(=O)([O-])OCCCCCC1C2CC3CC(C2)CC1C3` (stereo not given), the figures for the IC50 in the series on Leishmania donovani, in the series on THP-1 and with Leishmania infantum were 4.02 µM, 59.5 µM and more than 100 µM, respectively. Moreover, in series [1], the 50% haemolytic concentration (HC50) was more than 100 µM.

For the compound `C[N+]1(CCOP(=O)([O-])OCCCCCCCCCCC=C2C3CC4CC(C3)CC2C4)CCCCC1`, the figures for the IC50 in the series on Leishmania donovani, in the series with THP-1 and in the series on Leishmania infantum were 5.41 µM, 169 µM and 22.6 µM, respectively. In addition, the HC50 in series [1] was more than 100 µM.

For `C[N+](C)(C)CCOP(=O)([O-])OCCCCCCCCCCCC1CCCCC1`, the IC50 in the series on Leishmania donovani was determined as 10.3 µM; with THP-1, 35.5 µM; in the series on Leishmania infantum, 8.4 µM. Moreover, the HC50 in series [1] is more than 100 µM.

For the compound `CCCCCCCCCCCCCCCC=C1CCC(OCCOP(=O)([O-])OCC[N+](C)(C)C)CC1` (stereo not given), the half-inhibitory concentration (IC50) in the series with Leishmania donovani came to 45.1 µM; with Leishmania infantum it was 21.2 µM. The concentration for 50% haemolysis (HC50) in series [1] is more than 100 µM.

As to `CCCCCCCCCCCCCCCC=C1CCC(OCCOP(=O)([O-])OCC[N+]2(C)CCOCC2)CC1` (stereo not given), the 50% inhibitory concentration (IC50) amounted to 16.2 µM in the series on Leishmania donovani, 18.9 µM in the series on THP-1 and 3.7 µM with Leishmania infantum. Moreover, the concentration for 50% haemolysis (HC50) in series [1] is more than 100 µM.

With `C[N+](C)(C)C1CCCCC1OP(=O)([O-])OCCCCCCCCCCC=C1CCCCC1` (stereo not given), the values for the half-maximal inhibitory concentration (IC50) in the series with Leishmania donovani and in the series on Leishmania infantum were 26.3 µM and more than 100 µM, respectively. In series [1], the concentration for 50% haemolysis (HC50) came out at 59.8 µM.

As for `CCCCCCCCCCCCCCCCOP(=O)([O-])OCC[N+](C)(C)C` [MILTEFOSINE], in series [1], the HC50 was 38.3 µM.

With `CCCCCCCCCCCC=C1CCC(OCCOP(=O)([O-])OCC[N+](C)(C)C)CC1` (stereo not given), the half-maximal inhibitory concentration (IC50) was determined as 7.08 µM with Leishmania donovani, 26 µM with THP-1 and 3.25 µM in the series on Leishmania infantum. Moreover, the HC50 in series [1] amounted to 40.6 µM.

Consider `CCCCCCCCCCCCCC=C1CCC(OCCOP(=O)([O-])OCC[N+](C)(C)C)CC1` (stereo not given), for which the figures for the IC50 in the series on Leishmania donovani, in the series with THP-1 and in the series on Leishmania infantum were 3.91 µM, 20.2 µM and 5.25 µM, respectively. Besides, the HC50 in series [1] is more than 100 µM.

`C[N+](C)(C)C1CCCCC1OP(=O)([O-])OCCCCCCCCCCC=C1C2CC3CC(C2)CC1C3` (stereo not given): the IC50 in the series on Leishmania donovani is 16.6 µM; in the series on THP-1 it was 39.7 µM; with Leishmania infantum, more than 100 µM. In addition, the 50% haemolytic concentration (HC50) in series [1] was 66.6 µM.

Consider `C[N+](C)(C)CCOP(=O)([O-])OCCCCC=C1CCCCC1`, for which the IC50 in the series on Leishmania donovani and with Leishmania infantum was more than 100 µM each time.

`CCCCCCCCCCCC=C1CCC(OCCOP(=O)([O-])OCC[N+]2(C)CCCCC2)CC1` (stereo not given): the values for the IC50 with Leishmania donovani and with Leishmania infantum were 22 µM and 23.1 µM, respectively.

In the case of `C[N+](C)(C)C1CCCC1OP(=O)([O-])OCCCCCCCCCCC=C1C2CC3CC(C2)CC1C3` (stereo not given), the 50% inhibitory concentration (IC50) came to 3.92 µM with Leishmania donovani, 75 µM in the series on THP-1 and 38 µM with Leishmania infantum. In series [1], the HC50 was more than 100 µM.

As to `C[N+]1(CCOP(=O)([O-])OCCCCC=C2CCCCC2)CCOCC1`, the IC50 in the series on Leishmania donovani and with Leishmania infantum was more than 100 µM throughout.

`C[N+]1(CCOP(=O)([O-])OCCCCC=C2C3CC4CC(C3)CC2C4)CCCCC1`: the half-inhibitory concentration (IC50) with Leishmania donovani and with Leishmania infantum was more than 100 µM in each case.

For the compound `C[N+](C)(C)C1CCCC1OP(=O)([O-])OCCCCCCCCCCC=C1CCCCC1` (stereo not given), the IC50 in the series with Leishmania donovani is 8.56 µM; in the series with THP-1, 30.7 µM; in the series with Leishmania infantum it was more than 100 µM. In addition, the HC50 in series [1] was found to be 76.3 µM.

Regarding `CCCCCCCCCCCCCCCC=C1CCC(OCCOP(=O)([O-])OCC[N+]2(C)CCCCC2)CC1` (stereo not given), the concentration for half-maximal inhibition (IC50) worked out at 22 µM in the series on Leishmania donovani, 25.7 µM with THP-1 and 6.5 µM with Leishmania infantum. The HC50 in series [1] is more than 100 µM.

Consider `C[N+]1(CCOP(=O)([O-])OCCCCCCCCCCC=C2CCCCC2)CCOCC1`, for which the half-maximal inhibitory concentration (IC50) was 8.25 µM in the series on Leishmania donovani and 22.8 µM with Leishmania infantum.

Take `C[N+](C)(C)CCOP(=O)([O-])OCCCCCCCCCCC=C1C2CC3CC(C2)CC1C3`: the IC50 in the series on Leishmania donovani was determined as 3.16 µM; in the series on THP-1, 59.5 µM; with Leishmania infantum, 6.75 µM. Besides, in series [1], the HC50 is more than 100 µM.

On to `C[N+](C)(C)CCOP(=O)([O-])OCCCCCCCCCCC=C1CCCCC1`, for which the IC50 with Leishmania donovani came to 2.4 µM; in the series with THP-1, 31.3 µM; with Leishmania infantum, 5.2 µM. Also, the concentration for 50% haemolysis (HC50) in series [1] worked out at 68.3 µM.

For `C[N+]1(CCOP(=O)([O-])OCCCCC=C2C3CC4CC(C3)CC2C4)CCOCC1`, the IC50 in the series on Leishmania donovani was 46.9 µM; in the series with Leishmania infantum it was more than 100 µM.

Regarding `C[N+]1(CCOP(=O)([O-])OCCOC2CCCCC2)CCOCC1`, the IC50 in the series on Leishmania donovani and with Leishmania infantum was more than 100 µM in each case.

For `C[N+](C)(C)CCOP(=O)([O-])OCCCCCCCCCCCC1C2CC3CC(C2)CC1C3` (stereo not given), the IC50 was 2.88 µM in the series with Leishmania donovani, 169 µM in the series with THP-1 and 5.97 µM in the series with Leishmania infantum. For the same compound, in series [1], the HC50 was more than 100 µM.

Turning to `C[N+](C)(C)CCOP(=O)([O-])OCCCCC=C1C2CC3CC(C2)CC1C3`, the values for the IC50 with Leishmania donovani, in the series on THP-1 and with Leishmania infantum were 4.99 µM, more than 500 µM and more than 100 µM, respectively. Besides, the concentration for 50% haemolysis (HC50) in series [1] was more than 100 µM.

Source of the values: ChEMBL document CHEMBL1146334, “3D-Quantitative structure-activity relationships of synthetic antileishmanial ring-substituted ether phospholipids” (Bioorg Med Chem, 2007).
